From PubChem BioAssay
ANO1 activ – TMEM16A chloride channel activators or potentiators, primary screen, cell-based, HTS. HEK293 TMEM16A/YFP-H148Q/I152L, iodide quench fluorescence; active compounds read low. B-score at 10 µM. 0.3% of 340,000 active;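 active = fluorescence-ratio B-score plate-corrected deviation score at least 3 library SD below zero, with starting fluorescence score within 5 deviations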;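 also: channel opened by trigger with iodide after compound preincubation; score built on the fluorescence ratio of max minus min over baseline; more negative score means more quench and so TMEM16A activation or potentiation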
SR-BI DiI-HDL act – activators of SR-BI mediated DiI-HDL uptake, primary screen, ldlA[mSR-BI] CHO cells, DiI fluorescence; 3 h; 100 = double the neutral-control signal; activation, % at 12.5 µM; 0.096% of 320,000 active; AID 504775, 2011;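 active = mean replicate activation of at least 60% and every replicate at or above 60%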
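System: LDL receptor-deficient CHO ldlA cells overexpressing murine SR-BI | Timing: 3 h uptake period with compound, 37 °C | Medium: HEPES-buffered (25 mM, pH 7.4) F12 plus 0.5% BSA | Dosing: Single-point compound dose | Signal: Bottom-read fluorescence, 550/595 nm | Read-out: Retained DiI signal reflecting DiI-HDL uptake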
Kir21 block – inhibitors of mouse Kir2.1 inward-rectifier potassium channel | Inward rectifier potassium channel 2 (Mus musculus), P35561 | HEK293-Kir2.1, FluxOR thallium flux fluorescence; active compounds read low | B-score at 10 µM | 0.85% of 310,000 active | AID 1672, 2009;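 active = fluorescence ratio B-score at or below minus 3 SD of library scores, with starting-brightness B-score within 2 SD, cut at about -4.2 in these data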;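 also: channel flux triggered by added potassium and thallium sulfate stimulus; B-score of peak minus minimum fluorescence over baseline after thallium stimulus; more negative B-score means stronger Kir2.1 block with less thallium influx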
SR-BI HDL uptake – inhibitors of SR-BI mediated HDL lipid uptake, primary screen, ldlA[mSR-BI] cells, fluorescence, single point | ldlA[mSR-BI] CHO cells, DiI-HDL uptake fluorescence, 3 h | inhibition, % at 12.5 µM | 0.96% of 320,000 active;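 active = mean replicate inhibition of at least 70% and a set share of replicates each scoring 70 or more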
Target sequence (Q61009 whole entry, looked up): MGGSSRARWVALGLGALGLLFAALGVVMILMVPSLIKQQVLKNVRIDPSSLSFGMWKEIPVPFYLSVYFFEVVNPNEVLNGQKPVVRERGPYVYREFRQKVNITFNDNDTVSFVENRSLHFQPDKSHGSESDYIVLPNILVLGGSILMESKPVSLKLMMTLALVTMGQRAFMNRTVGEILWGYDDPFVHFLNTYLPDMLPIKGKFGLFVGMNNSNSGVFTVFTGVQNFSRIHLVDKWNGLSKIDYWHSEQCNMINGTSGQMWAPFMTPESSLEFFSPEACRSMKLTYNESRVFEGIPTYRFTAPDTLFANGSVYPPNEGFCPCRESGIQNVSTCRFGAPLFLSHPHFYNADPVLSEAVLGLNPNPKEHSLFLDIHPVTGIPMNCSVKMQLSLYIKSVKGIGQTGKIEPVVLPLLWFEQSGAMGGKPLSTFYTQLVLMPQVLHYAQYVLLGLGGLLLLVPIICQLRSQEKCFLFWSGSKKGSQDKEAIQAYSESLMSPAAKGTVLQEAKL
ANO1 block – TMEM16A chloride channel inhibitors, primary screen, cell-based, HTS | HEK293 TMEM16A/YFP iodide influx fluorescence, ionomycin | normalized B-score (activity score, 25-100; higher = stronger inhibition) at 10 µM | 1.2% of 310,000 active | AID 588511, 2011;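 active = ratio plate-corrected score three or more library SD toward inhibition, starting fluorescence score within five deviations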;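 also: score derived from kinetic fluorescence span divided by baseline fluorescence per well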
FID counter – compounds displacing fluorescent DNA intercalator, primary screen, artefact control for HCV NS3 helicase inhibitor project, biochemical, FID fluorescence. 0.17% of 290,000 active. inhibition, % at 7.9 µM. DNA fluorescent intercalator displacement; in the data active = inhibition above about 37%;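 also: higher means more ethidium bromide displaced from hairpin DNA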
Large screens that a line does not name were inactive. Sampled rows, rich in hits. Any-hit rate of the full collection: about 3%.

CCN(CC)C(=O)[C@H]1CC(CC(=O)NCCCn2ccnc2)C(=O)N2CCc3c([nH]c4ccc(OC)cc34)[C@]12C (stereo partly specified)	none (no result: ANO1 activ, Kir21 block, ANO1 block, FID counter)
Cc1ccc2nc(NNC(=O)c3ccc(S(=O)(=O)N4CCc5ccccc5C4)cc3)sc2c1	SR-BI HDL uptake 119
CN(C)CCN(C(=O)c1ccc(S(=O)(=O)N2CCCC2)cc1)c1nc2ccc(Br)cc2s1	none
CC(C)[C@H](NC(=O)OC(C)(C)C)c1nnc(S(=O)(=O)Cc2c(F)cccc2Cl)o1	Kir21 block -4.36 (no result: FID counter)
COc1ccccc1-c1cccc([C@@H]2C[C@H]3[C@H](CON3C)CN2C(C)=O)c1	none (no result: ANO1 activ, Kir21 block, ANO1 block, FID counter)
Cc1ccc(NC(=O)COc2coc(CN3CCc4ccccc43)cc2=O)cc1Cl	none (no result: FID counter)
COc1cccc(C(=O)Nc2ccc3nc(N4CCOCC4)cc(C)c3c2)c1	SR-BI HDL uptake 79
Cc1cc(C)c2nc(NNC(=O)c3ccc(S(=O)(=O)N4CC(C)CC(C)C4)cc3)sc2c1 (stereo unspecified)	SR-BI HDL uptake 139
COc1ccc(Cl)cc1NC(=O)CN(C)C(=O)Cc1ccc2c(c1)CCC2	Kir21 block -4.77
CC(C)Cc1ccc(C(C)C(=O)Nc2ccc(O)cc2)cc1 (stereo unspecified)	ANO1 block 100
O=C(COC(=O)c1ccc(Br)o1)c1ccc(S(=O)(=O)N2CCCCC2)cc1	none (no result: Kir21 block, ANO1 block, FID counter)
CCOC(=O)N1CCN(C(=O)CNC(=O)c2ccc(Br)o2)CC1	none
COCCNC(=S)Nc1cc2oc3ccccc3c2cc1OC	SR-BI HDL uptake 93
CCCN1C(=O)/C(=C\C=C2/C=CN(CC)c3ccccc32)SC1=S	SR-BI HDL uptake 146
COc1ccc(Br)cc1CN(C)CC(=O)NCCc1ccc(S(N)(=O)=O)cc1	Kir21 block -4.74
CCCNC(=O)COc1coc(CN2CCN(c3cccc(Cl)c3)CC2)cc1=O	none
NC(=O)C[C@H](N)c1cn([C@@H](CC(N)=O)C(=O)N2CCNCC2)nn1	ANO1 activ -10 (no result: Kir21 block, FID counter)
O=[N+]([O-])c1ccc(C=NN2CCCCCC2)cc1	none (no result: Kir21 block, ANO1 block, FID counter)
O=S(=O)(c1ccc(Br)s1)N1CCN(CCOc2ccccc2)CC1	none (no result: Kir21 block, ANO1 block, FID counter)
Cc1ccc(S(=O)(=O)N2[C@@H](c3ccc(Cl)cc3)C(C(=O)O)=CC[C@H]2c2cccc(Cl)c2)cc1	ANO1 block 100 (no result: Kir21 block, FID counter)
O=C(/C=C/c1cccnc1)c1ccc(F)c(F)c1	Kir21 block -5.3 (no result: SR-BI DiI-HDL act, SR-BI HDL uptake)
O=C(c1ccc(S(=O)(=O)N2CCCC2)cc1)N1CCCc2ccccc21	SR-BI HDL uptake 77
CC1(C)O[C@@H]2[C@H](O1)[C@@H](CO)O[C@H]2n1cnc2c(N)ncnc21	none (no result: Kir21 block, ANO1 block, FID counter)
CNc1nc(-c2ccc3c(c2)CCN3C(=O)c2ccccc2C)cs1	none
O=C(N/N=C/c1c[nH]c2ccccc12)c1cc(-c2ccc(-c3ccccc3)cc2)n[nH]1	SR-BI HDL uptake 94
CCC1(c2ccc(F)cc2)NC(=O)N(CC(=O)Nc2cccc(S(=O)(=O)N3CCOCC3)c2)C1=O (stereo unspecified)	none (no result: Kir21 block, ANO1 block, FID counter)
Cc1ccc(OCC(=O)NNC(=S)NC(=O)c2cccs2)c(C)c1	none
O=C(Cn1nc(-c2ccc3c(c2)OCCO3)ccc1=O)Nc1ccc(-n2cnnn2)cc1	none
Cc1cccc(OCC(=O)Nc2ccc(C(=O)Nc3ccccc3C(=O)O)cc2)c1C	none
O=C(NCCc1ccc(Cl)cc1)c1ccc(CNc2c(N3CCOCC3)c(=O)c2=O)cc1	ANO1 activ -6.6 (no result: SR-BI DiI-HDL act, SR-BI HDL uptake)
NC(N)=N/N=C/c1ccc(OCc2ccc(Cl)cc2)cc1	Kir21 block -9.8
CCN(CC)S(=O)(=O)c1ccc(NC(=O)CCNC(=O)c2ccccc2)cc1	none (no result: ANO1 activ)
COc1ccc(C(=O)Nc2ccc(Nc3ccccc3)cc2)cc1Br	SR-BI HDL uptake 98 (no result: FID counter)
O=C(CSc1nnc(NC(=O)c2c(F)cccc2F)s1)NCc1ccccc1	none
O/N=C/c1cc(Br)cs1	none
O=C(Nc1ccc(Br)cn1)c1cccc(-c2cc3ccccc3oc2=O)c1	none
Cn1c(=O)c(=O)n(C)c2cc(S(=O)(=O)N3CCC(Cc4ccccc4)CC3)ccc21	none
